# Columns and labels:
# [1] = test system: Human immunodeficiency virus; experiment: Antiviral activity against HIV/NL4-3 infected in human TZM-bl cells assessed as inhibition of viral replication after 48 hrs by luciferase reporter gene assay; assay type: functional, organism-based; settings: Human immunodeficiency virus 1, NL4-3, TZM-bl
# [2] = Cytotoxicity against human TZM-bl cells after 48 hrs by CytoTox-GloTM assay; assay type: cell-based
# KB [3] = experiment: Reversal of p-glycoprotein-mediated multidrug resistance in human vincristine-resistance KB cells assessed as potentiation of vincristine-induced cytotoxicity at 4 uM after 48 hrs by SRB assay; assay type: cell-based
# How it was run: (§1)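 Vincristine-resistant, P-gp over-expressing KB-vin cells were exposed to vincristine alone or with co-treatment by the test agent, with verapamil as positive control. Vincristine GI50 was read by SRB assay. Fold value = GI50 (vincristine alone) / GI50 (vincristine + test agent). At least three independent experiments.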
# [4] = target: ATP-dependent translocase ABCB1 (Homo sapiens, UniProt P08183); experiment: Inhibition of p-glycoprotein-mediated doxorubicin efflux in human KB cells assessed as doxorubicin accumulation preincubated for 1 hr prior doxorubicin addition measured after 3 hrs by fluorometric assay; assay type: cell-based
# How it was run: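 KB-vin cells were seeded at 5 × 10³ per well and grown 72 h at 37 °C in 5% CO2, then washed. They were pretreated with sample or vehicle for 1 h, then doxorubicin was added to 10 final and incubated 3 h. Cells were washed in ice-cold PBS and lysed in 1% SDS/PBS; fluorescence was read at Ex 488/Em 580 nm. Value = fluorescence with compound / without, after control subtraction. Verapamil served as positive control.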
# KB [5] = experiment: Reversal of p-glycoprotein-mediated multidrug resistance in human vincristine-resistance KB cells assessed as potentiation of vincristine-induced cytotoxicity at 4 uM after 48 hrs by SRB assay relative to verapamil; assay type: cell-based; how it was run: as §1
# KB [6] = experiment: Cytotoxicity against human KB cells at 4 uM after 48 hrs by SRB assay; assay type: functional
# KB [7] = experiment: Ratio of GI50 for human vincristine-resistance KB cells to GI50 for wild type human KB cells; assay type: functional
# Sequence of ATP-dependent translocase ABCB1 (P08183 whole entry): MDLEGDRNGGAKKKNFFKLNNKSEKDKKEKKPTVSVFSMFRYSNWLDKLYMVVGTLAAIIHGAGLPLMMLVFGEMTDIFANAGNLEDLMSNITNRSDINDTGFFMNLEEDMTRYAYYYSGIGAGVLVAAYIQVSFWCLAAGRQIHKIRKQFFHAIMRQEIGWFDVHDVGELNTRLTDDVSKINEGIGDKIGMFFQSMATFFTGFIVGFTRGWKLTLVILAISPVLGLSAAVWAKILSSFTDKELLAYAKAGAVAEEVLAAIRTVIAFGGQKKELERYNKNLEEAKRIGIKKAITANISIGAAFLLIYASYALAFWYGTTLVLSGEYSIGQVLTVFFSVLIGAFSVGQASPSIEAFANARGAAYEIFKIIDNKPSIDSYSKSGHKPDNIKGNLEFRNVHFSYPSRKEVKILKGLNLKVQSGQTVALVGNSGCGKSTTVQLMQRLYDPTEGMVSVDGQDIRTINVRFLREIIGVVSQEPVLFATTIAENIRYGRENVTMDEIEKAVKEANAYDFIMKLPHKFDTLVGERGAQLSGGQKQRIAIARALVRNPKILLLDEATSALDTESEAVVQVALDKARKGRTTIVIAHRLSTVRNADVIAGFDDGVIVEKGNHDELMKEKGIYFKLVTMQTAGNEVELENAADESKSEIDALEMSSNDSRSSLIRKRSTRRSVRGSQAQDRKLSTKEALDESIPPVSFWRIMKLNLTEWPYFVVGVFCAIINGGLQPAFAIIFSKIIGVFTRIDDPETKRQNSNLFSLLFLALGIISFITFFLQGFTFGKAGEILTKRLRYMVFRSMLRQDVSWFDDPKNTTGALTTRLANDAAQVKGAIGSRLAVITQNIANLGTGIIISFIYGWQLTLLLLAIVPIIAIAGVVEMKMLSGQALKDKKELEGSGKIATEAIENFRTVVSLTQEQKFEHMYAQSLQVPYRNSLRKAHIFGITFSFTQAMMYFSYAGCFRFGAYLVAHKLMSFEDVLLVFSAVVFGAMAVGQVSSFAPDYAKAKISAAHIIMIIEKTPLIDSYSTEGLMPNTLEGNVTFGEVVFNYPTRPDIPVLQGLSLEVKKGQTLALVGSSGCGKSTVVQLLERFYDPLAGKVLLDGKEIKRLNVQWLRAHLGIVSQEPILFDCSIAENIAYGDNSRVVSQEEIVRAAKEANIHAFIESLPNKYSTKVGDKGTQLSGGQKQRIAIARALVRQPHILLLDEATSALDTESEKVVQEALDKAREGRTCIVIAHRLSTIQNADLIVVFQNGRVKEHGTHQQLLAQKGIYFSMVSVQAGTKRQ
compound,measurement,setting,value
Cc1cc(=O)c2c(C)cc3c(c2o1)[C@@H](OC(=O)[C@@]12CCC(C)(C(=O)O1)C2(C)C)[C@@H](OC(=O)[C@@]12CCC(C)(C(=O)O1)C2(C)C)C(C)(C)O3,EC50,[1],36 nM
same,IC50,[2],> 10000 nM
same,fold change (FC),KB [3],910
same,inhibition (INH),[4],Active
same,fold change (FC),KB [5],20
COc1cc2c(c3oc4cc(C)ccc4c(=O)c13)[C@@H](OC(=O)[C@@]13CCC(C)(C(=O)O1)C3(C)C)[C@@H](OC(=O)[C@@]13CCC(C)(C(=O)O1)C3(C)C)C(C)(C)O2,EC50,[1],95 nM
same,IC50,[2],> 10000 nM
same,fold change (FC),KB [3],352
CC1(C)Oc2cc(O)c3c(=O)c4ccccc4oc3c2[C@@H](OC(=O)[C@@]23CCC(C)(C(=O)O2)C3(C)C)[C@H]1OC(=O)[C@@]12CCC(C)(C(=O)O1)C2(C)C,IC50,[2],> 10000 nM
same,fold change (FC),KB [3],< 24
CCc1cc(=O)c2ccc3c(c2o1)[C@@H](OC(=O)[C@@]12CCC(C)(C(=O)O1)C2(C)C)[C@@H](OC(=O)[C@@]12CCC(C)(C(=O)O1)C2(C)C)C(C)(C)O3,EC50,[1],70 nM
same,IC50,[2],> 10000 nM
same,fold change (FC),KB [3],132
COc1cc2c(c3oc4cccc(C)c4c(=O)c13)[C@@H](OC(=O)[C@@]13CCC(C)(C(=O)O1)C3(C)C)[C@@H](OC(=O)[C@@]13CCC(C)(C(=O)O1)C3(C)C)C(C)(C)O2,EC50,[1],150 nM
same,IC50,[2],> 10000 nM
same,fold change (FC),KB [3],1390
same,fold change (FC),KB [5],20
COc1cc2c(c3oc4c(C)cccc4c(=O)c13)[C@@H](OC(=O)[C@@]13CCC(C)(C(=O)O1)C3(C)C)[C@@H](OC(=O)[C@@]13CCC(C)(C(=O)O1)C3(C)C)C(C)(C)O2,EC50,[1],1520 nM
same,IC50,[2],> 10000 nM
same,fold change (FC),KB [3],1100
same,fold change (FC),KB [5],20
CCc1cc(=O)c2c(C)cc3c(c2o1)[C@@H](OC(=O)[C@@]12CCC(C)(C(=O)O1)C2(C)C)[C@@H](OC(=O)[C@@]12CCC(C)(C(=O)O1)C2(C)C)C(C)(C)O3,EC50,[1],100 nM
same,IC50,[2],> 10000 nM
same,fold change (FC),KB [3],677
same,inhibition (INH),[4],Active
COc1ccc2c(=O)c3c(OC)cc4c(c3oc2c1)[C@@H](OC(=O)[C@@]12CCC(C)(C(=O)O1)C2(C)C)[C@@H](OC(=O)[C@@]12CCC(C)(C(=O)O1)C2(C)C)C(C)(C)O4,EC50,[1],362 nM
same,IC50,[2],> 10000 nM
same,fold change (FC),KB [3],98
COc1cc(C)c2c(=O)c3c(OC)cc4c(c3oc2c1)[C@@H](OC(=O)[C@@]12CCC(C)(C(=O)O1)C2(C)C)[C@@H](OC(=O)[C@@]12CCC(C)(C(=O)O1)C2(C)C)C(C)(C)O4,EC50,[1],140 nM
same,IC50,[2],> 10000 nM
same,fold change (FC),KB [3],518
COc1cc2c(c3oc4cc(Br)ccc4c(=O)c13)[C@@H](OC(=O)[C@@]13CCC(C)(C(=O)O1)C3(C)C)[C@@H](OC(=O)[C@@]13CCC(C)(C(=O)O1)C3(C)C)C(C)(C)O2,IC50,[2],> 10000 nM
same,fold change (FC),KB [3],264
CC[C@]1(O)C[C@H]2CN(CCc3c([nH]c4ccccc34)[C@@](C(=O)OC)(c3cc4c(cc3OC)N(C=O)[C@H]3[C@@](O)(C(=O)OC)[C@H](OC(C)=O)[C@]5(CC)C=CCN6CC[C@]43[C@@H]65)C2)C1 [VINCRISTINE],GI50,KB [6],2 nM
same,RatioGI50,KB [7],1320
COc1cc2c(c3oc4ccc(C)cc4c(=O)c13)[C@@H](OC(=O)[C@@]13CCC(C)(C(=O)O1)C3(C)C)[C@@H](OC(=O)[C@@]13CCC(C)(C(=O)O1)C3(C)C)C(C)(C)O2,EC50,[1],65 nM
same,IC50,[2],> 10000 nM
same,fold change (FC),KB [3],388
COc1cc2c(c3oc4ccccc4c(=O)c13)[C@@H](OC(=O)[C@@]13CCC(C)(C(=O)O1)C3(C)C)[C@@H](OC(=O)[C@@]13CCC(C)(C(=O)O1)C3(C)C)C(C)(C)O2,EC50,[1],63 nM
same,IC50,[2],> 10000 nM
same,fold change (FC),KB [3],776
same,inhibition (INH),[4],Active
COc1cccc2c(=O)c3c(OC)cc4c(c3oc12)[C@@H](OC(=O)[C@@]12CCC(C)(C(=O)O1)C2(C)C)[C@@H](OC(=O)[C@@]12CCC(C)(C(=O)O1)C2(C)C)C(C)(C)O4,IC50,[2],> 10000 nM
same,fold change (FC),KB [3],1020
same,fold change (FC),KB [5],20
COc1cc2c(c3oc4c(F)cccc4c(=O)c13)[C@@H](OC(=O)[C@@]13CCC(C)(C(=O)O1)C3(C)C)[C@@H](OC(=O)[C@@]13CCC(C)(C(=O)O1)C3(C)C)C(C)(C)O2,EC50,[1],230 nM
same,IC50,[2],> 10000 nM
same,fold change (FC),KB [3],880
COc1ccc(CCN(C)CCCC(C#N)(c2ccc(OC)c(OC)c2)C(C)C)cc1OC (stereo unspecified),fold change (FC),KB [3],60
COc1cc2c(c3oc4ccc(F)cc4c(=O)c13)[C@@H](OC(=O)[C@@]13CCC(C)(C(=O)O1)C3(C)C)[C@@H](OC(=O)[C@@]13CCC(C)(C(=O)O1)C3(C)C)C(C)(C)O2,EC50,[1],100 nM
same,IC50,[2],> 10000 nM
same,fold change (FC),KB [3],1150
same,fold change (FC),KB [5],20
COc1ccc2oc3c4c(cc(OC)c3c(=O)c2c1)OC(C)(C)[C@H](OC(=O)[C@@]12CCC(C)(C(=O)O1)C2(C)C)[C@@H]4OC(=O)[C@@]12CCC(C)(C(=O)O1)C2(C)C,EC50,[1],121 nM
same,IC50,[2],> 10000 nM
same,fold change (FC),KB [3],343
CC1(C)Oc2ccc3c(=O)c4ccccc4oc3c2[C@@H](OC(=O)[C@@]23CCC(C)(C(=O)O2)C3(C)C)[C@H]1OC(=O)[C@@]12CCC(C)(C(=O)O1)C2(C)C,EC50,[1],308 nM
same,IC50,[2],> 10000 nM
same,fold change (FC),KB [3],1260
same,fold change (FC),KB [5],20
COc1c(Br)c2c(c3oc4ccccc4c(=O)c13)[C@@H](OC(=O)[C@@]13CCC(C)(C(=O)O1)C3(C)C)[C@@H](OC(=O)[C@@]13CCC(C)(C(=O)O1)C3(C)C)C(C)(C)O2,IC50,[2],> 10000 nM
same,fold change (FC),KB [3],1650
same,fold change (FC),KB [5],20
Cc1cc(=O)c2ccc3c(c2o1)[C@@H](OC(=O)[C@@]12CCC(C)(C(=O)O1)C2(C)C)[C@@H](OC(=O)[C@@]12CCC(C)(C(=O)O1)C2(C)C)C(C)(C)O3,EC50,[1],100 nM
same,IC50,[2],> 10000 nM
same,fold change (FC),KB [3],88
